Reference: ChEMBL document CHEMBL3616442, “Unconventional Knoevenagel-type indoles: Synthesis and cell-based studies for the identification of pro-apoptotic agents” (Eur J Med Chem, 2015)

What was measured:
Type in all cases: functional
OVCAR-5 = experiment: Growth inhibition of human OVCAR5 cells after 48 hrs by sulforhodamine B assay; details: OVCAR-5, 48 h
SK-MEL-5 = experiment: Growth inhibition of human SK-MEL-5 cells after 48 hrs by sulforhodamine B assay; details: SK-MEL-5, 48 h
[1] = Growth inhibition of human BT549 cells after 48 hrs by sulforhodamine B assay; details: BT-549, 48 h
Method in brief: (§1)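 NCI 60-cell-line screen. Compounds tested at five 10-fold dilutions from 10^-4 to 10^-8 M. Cells exposed for the last 48 h of a 72 h incubation, growth estimated by sulforhodamine B protein assay. GI50 is the concentration giving 50% growth inhibition. Values beyond the tested range are expressed as greater or lesser than the extreme concentration.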

HT-29 = experiment: Growth inhibition of human HT-29 cells after 48 hrs by sulforhodamine B assay; details: HT-29, 48 h; method in brief: as §1
786-0 = experiment: Growth inhibition of human 786-0 cells after 48 hrs by sulforhodamine B assay; details: 786-0, 48 h; method in brief: as §1
IGROV-1 = experiment: Growth inhibition of human IGROV1 cells after 48 hrs by sulforhodamine B assay; details: IGROV-1, 48 h; method in brief: as §1
[2] = Growth inhibition of human COLO205 cells after 48 hrs by sulforhodamine B assay; details: COLO 205, 48 h; method in brief: as §1
[3] = Growth inhibition of human NCI-ADR-RES cells after 48 hrs by sulforhodamine B assay; method in brief: as §1
SN12C = experiment: Growth inhibition of human SN12C cells after 48 hrs by sulforhodamine B assay
U-251 = experiment: Growth inhibition of human U251 cells after 48 hrs by sulforhodamine B assay; details: U-251, 48 h
A549 = experiment: Growth inhibition of human A549 cells after 48 hrs by sulforhodamine B assay; details: A549, 48 h; method in brief: as §1
[4] = Growth inhibition of human SF295 cells after 48 hrs by sulforhodamine B assay; details: SF-295, 48 h
NCI-H522 = experiment: Growth inhibition of human NCI-H522 cells after 48 hrs by sulforhodamine B assay; details: NCI-H522, 48 h; method in brief: as §1
OVCAR-3 = experiment: Growth inhibition of human OVCAR3 cells after 48 hrs by sulforhodamine B assay; details: OVCAR-3, 48 h; method in brief: as §1
MDA-MB-231 = experiment: Growth inhibition of human MDA-MB-231 cells after 48 hrs by sulforhodamine B assay; details: MDA-MB-231, 48 h; method in brief: as §1
HOP-62 = experiment: Growth inhibition of human HOP62 cells after 48 hrs by sulforhodamine B assay; details: HOP-62, 48 h; method in brief: as §1
UO-31 = experiment: Growth inhibition of human UO31 cells after 48 hrs by sulforhodamine B assay; details: UO-31, 48 h
HCT-15 = experiment: Growth inhibition of human HCT15 cells after 48 hrs by sulforhodamine B assay; details: HCT-15, 48 h; method in brief: as §1
SNB-19 = experiment: Growth inhibition of human SNB19 cells after 48 hrs by sulforhodamine B assay; details: SNB-19, 48 h
UACC-257 = experiment: Growth inhibition of human UACC257 cells after 48 hrs by sulforhodamine B assay; details: UACC-257, 48 h
OVCAR-8 = experiment: Growth inhibition of human OVCAR8 cells after 48 hrs by sulforhodamine B assay; details: OVCAR-8, 48 h
SR = experiment: Growth inhibition of human SR cells after 48 hrs by sulforhodamine B assay
UACC-62 = experiment: Growth inhibition of human UACC62 cells after 48 hrs by sulforhodamine B assay; details: UACC-62, 48 h
[5] = Growth inhibition of human HCC2998 cells after 48 hrs by sulforhodamine B assay; details: HCC 2998, 48 h; method in brief: as §1
ACHN = experiment: Growth inhibition of human ACHN cells after 48 hrs by sulforhodamine B assay; method in brief: as §1
[6] = Growth inhibition of human SF539 cells after 48 hrs by sulforhodamine B assay; details: SF-539, 48 h
HL-60(TB) = experiment: Growth inhibition of human HL-60(TB) cells after 48 hrs by sulforhodamine B assay; details: HL-60, 48 h
Method in brief: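 NCI 60-cell-line screen, HL-60(TB) included. Compound given at five 10-fold dilutions from 10^-4 to 10^-8 M. Cells exposed for the last 48 h of a 72 h incubation. Growth or viability estimated by sulforhodamine B protein assay. GI50 is the concentration giving 50% growth inhibition. Values outside the tested range are reported as greater or less than the highest or lowest concentration.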

A498 = experiment: Growth inhibition of human A498 cells after 48 hrs by sulforhodamine B assay; details: A498, 48 h; method in brief: as §1
Malme-3M = experiment: Growth inhibition of human MALME-3M cells after 48 hrs by sulforhodamine B assay; method in brief: as §1
NCI-H23 = experiment: Growth inhibition of human NCI-H23 cells after 48 hrs by sulforhodamine B assay; details: NCI-H23, 48 h; method in brief: as §1
NCI-H322M = experiment: Growth inhibition of human NCI-H322M cells after 48 hrs by sulforhodamine B assay; method in brief: as §1
M14 = experiment: Growth inhibition of human M14 cells after 48 hrs by sulforhodamine B assay; details: M14, 48 h; method in brief: as §1
MDA-MB-435 = experiment: Growth inhibition of human MDA-MB-435 cells after 48 hrs by sulforhodamine B assay; details: MDA-MB-435, 48 h; method in brief: as §1
SF-268 = experiment: Growth inhibition of human SF268 cells after 48 hrs by sulforhodamine B assay; details: SF-268, 48 h
[7] = Growth inhibition of human MOLT4 cells after 48 hrs by sulforhodamine B assay; details: MOLT-4, 48 h; method in brief: as §1
[8] = Growth inhibition of human EKVX cells after 48 hrs by sulforhodamine B assay; method in brief: as §1
NCI-H226 = experiment: Growth inhibition of human NCI-H226 cells after 48 hrs by sulforhodamine B assay; details: NCI-H226, 48 h; method in brief: as §1
SW-620 = experiment: Growth inhibition of human SW620 cells after 48 hrs by sulforhodamine B assay; details: SW-620, 48 h
TK-10 = experiment: Growth inhibition of human TK10 cells after 48 hrs by sulforhodamine B assay; details: TK-10, 48 h
NCI-H460 = experiment: Growth inhibition of human NCI-H460 cells after 48 hrs by sulforhodamine B assay; details: NCI-H460, 48 h; method in brief: as §1
MDA-MB-468 = experiment: Growth inhibition of human MDA-MB-468 cells after 48 hrs by sulforhodamine B assay; details: MDA-MB-468, 48 h; method in brief: as §1
PC-3 = experiment: Growth inhibition of human PC3 cells after 48 hrs by sulforhodamine B assay; details: PC-3, 48 h
T47D = experiment: Growth inhibition of human T47D cells after 48 hrs by sulforhodamine B assay
K562 = experiment: Growth inhibition of human K562 cells after 48 hrs by sulforhodamine B assay; details: K562, 48 h; method in brief: as §1
CAKI-1 = experiment: Growth inhibition of human CAKI-1 cells after 48 hrs by sulforhodamine B assay; details: CAKI-1, 48 h; method in brief: as §1
CCRF-CEM = experiment: Growth inhibition of human CCRF-CEM cells after 48 hrs by sulforhodamine B assay; method in brief: as §1

N#C/C(=C\c1c(-c2ccccc2)[nH]c2ccccc12)S(=O)(=O)c1ccccc1 showed a GI50 (OVCAR-5) of 13.9 µM, a GI50 (SK-MEL-5) of 1.82 µM and a GI50 [1] of 11.6 µM. It also gave a GI50 (HT-29) of 0.595 µM, a GI50 (786-0) of 9.2 µM and a GI50 (IGROV-1) of 3.3 µM. It also gave a GI50 [2] of 1.4 µM, a GI50 [3] of 1.1 µM and a GI50 (SN12C) of 5.2 µM. It also gave a GI50 (U-251) of 2.6 µM, a GI50 (A549) of 3.7 µM and a GI50 [4] of 2.4 µM. It also gave a GI50 (NCI-H522) of 4.6 µM, a GI50 (OVCAR-3) of 1.4 µM and a GI50 (MDA-MB-231) of 3.8 µM. The GI50 (HOP-62) was 9.3 µM, the GI50 (UO-31) was 6.7 µM and the GI50 (HCT-15) was 1.1 µM. The GI50 (SNB-19) was 8.3 µM, the GI50 (UACC-257) was 18.2 µM and the GI50 (OVCAR-8) was 6 µM. The GI50 (SR) was 17.3 µM, the GI50 (UACC-62) was 2.6 µM and the GI50 [5] was 10.9 µM. The GI50 (ACHN) was 7 µM, the GI50 [6] was 2.5 µM and the GI50 (HL-60(TB)) was 1.8 µM. For the same compound, the GI50 (A498) was 11 µM, the GI50 (Malme-3M) was 8.4 µM and the GI50 (NCI-H23) was 4.7 µM. It also gave a GI50 (NCI-H322M) of 9.2 µM, a GI50 (M14) of 3.8 µM and a GI50 (MDA-MB-435) of 0.288 µM. It also gave a GI50 (SF-268) of 4.5 µM, a GI50 [7] of 2.2 µM and a GI50 [8] of 6.2 µM. The GI50 (NCI-H226) was 4.1 µM, the GI50 (SW-620) was 0.57 µM and the GI50 (TK-10) was 5.6 µM. It also gave a GI50 (NCI-H460) of 2.7 µM, a GI50 (MDA-MB-468) of 1.9 µM and a GI50 (PC-3) of 3.4 µM. For the same compound, the GI50 (T47D) was 3.8 µM, the GI50 (K562) was 0.348 µM and the GI50 (CAKI-1) was 5.5 µM. It also gave a GI50 (CCRF-CEM) of 2.6 µM.
